16 molecules from ChEMBL document CHEMBL1240344, “Phage-encoded combinatorial chemical libraries based on bicyclic peptides” (Nat Chem Biol, 2009) can be followed below.

Active and inactive are the calls of the source. The calls are words filed in the database; no cut-off is given here. Starred links: 1 amine or outer side, 2 acyl side, 3 side chain; linkers in the order of their positions; H or OH if unused. Positions of bridges follow the written chain, without caps; N, C: chain ends. Residues, ends and D or L forms follow the SMILES beside them. TBMB = c1c(C[*:1])cc(C[*:3])cc1C[*:2]

Series [1] deals with Urokinase-type plasminogen activator (Homo sapiens, UniProt P00749). Kind of series: Binding affinity to urokinase-type plasminogen activator.
Series [2] concerns the target Receptor tyrosine-protein kinase erbB-2 (Homo sapiens, UniProt P04626). The experiment in a line: Binding affinity to ErbB-2.
For series [3], the target named is Plasma kallikrein (Mus musculus) (UniProt P26262). Kind of series: Inhibition of mouse plasma kallikrein at 10 uM using Z-Phe-Arg-AMC substrate after 30 mins by spectrophotometric assay. It is filed as cell-free.
Chain of Plasma kallikrein (Mus musculus) (P26262 20-390 limits assumed): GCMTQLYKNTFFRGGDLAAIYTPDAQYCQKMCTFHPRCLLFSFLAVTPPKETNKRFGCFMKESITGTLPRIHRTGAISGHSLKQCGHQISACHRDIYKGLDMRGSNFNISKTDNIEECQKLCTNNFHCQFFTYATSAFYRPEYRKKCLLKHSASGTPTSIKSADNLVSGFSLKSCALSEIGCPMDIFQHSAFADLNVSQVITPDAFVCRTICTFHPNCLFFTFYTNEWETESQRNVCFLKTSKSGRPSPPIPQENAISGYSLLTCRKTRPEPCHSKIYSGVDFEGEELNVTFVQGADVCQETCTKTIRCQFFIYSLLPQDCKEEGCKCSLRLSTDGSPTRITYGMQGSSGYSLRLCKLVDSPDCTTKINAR
Chain of Plasma kallikrein (Mus musculus) (P26262 391-638 limits assumed): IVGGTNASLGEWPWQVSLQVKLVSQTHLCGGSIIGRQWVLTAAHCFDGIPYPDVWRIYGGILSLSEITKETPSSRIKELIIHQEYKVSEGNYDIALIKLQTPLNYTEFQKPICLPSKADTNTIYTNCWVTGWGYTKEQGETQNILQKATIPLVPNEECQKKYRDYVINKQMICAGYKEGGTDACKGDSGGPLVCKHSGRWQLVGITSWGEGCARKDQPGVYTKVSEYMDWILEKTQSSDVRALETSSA
Series [4] concerns the target Prothrombin (Homo sapiens) (UniProt P00734). The experiment in a line: Inhibition of human thrombin at 10 uM using Boc-Phe-Ser-Arg-AMC substrate after 30 mins by spectrophotometric assay.
For series [5], the target named is Coagulation factor XI (Homo sapiens) (UniProt P03951). The experiment in a line: Inhibition of human factor 11a at 10 uM using Z-Phe-Arg-AMC substrate after 30 mins by spectrophotometric assay.
Chain of Coagulation factor XI (Homo sapiens) (P03951 19-387 limits assumed): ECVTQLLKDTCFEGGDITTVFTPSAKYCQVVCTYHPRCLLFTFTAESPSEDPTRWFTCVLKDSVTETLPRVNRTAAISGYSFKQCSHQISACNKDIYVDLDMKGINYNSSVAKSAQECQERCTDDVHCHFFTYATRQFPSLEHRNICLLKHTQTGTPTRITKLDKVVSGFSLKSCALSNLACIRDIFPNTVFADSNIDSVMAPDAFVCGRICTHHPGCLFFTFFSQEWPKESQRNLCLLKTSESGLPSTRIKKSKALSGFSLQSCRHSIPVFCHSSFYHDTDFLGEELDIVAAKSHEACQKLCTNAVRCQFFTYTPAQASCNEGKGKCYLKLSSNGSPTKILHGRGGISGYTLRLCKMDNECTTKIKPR
Chain of Coagulation factor XI (Homo sapiens) (P03951 388-625 limits assumed): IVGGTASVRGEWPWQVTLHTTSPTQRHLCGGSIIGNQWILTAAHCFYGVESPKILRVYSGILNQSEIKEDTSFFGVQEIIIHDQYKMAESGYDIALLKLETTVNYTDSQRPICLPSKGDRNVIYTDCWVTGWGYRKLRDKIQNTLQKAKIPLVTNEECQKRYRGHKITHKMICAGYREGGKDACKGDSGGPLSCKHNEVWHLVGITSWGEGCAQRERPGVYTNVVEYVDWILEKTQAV
Series [6] in a line: Binding affinity to chymotrypsin.
In series [7] the target is Coagulation factor VII/tissue factor (Homo sapiens, UniProt P08709). Kind of series: Binding affinity to tissue factor/factor 7a. It is filed as protein-complex assay.
Chain of Coagulation factor VII/tissue factor (P08709 61-212 limits assumed): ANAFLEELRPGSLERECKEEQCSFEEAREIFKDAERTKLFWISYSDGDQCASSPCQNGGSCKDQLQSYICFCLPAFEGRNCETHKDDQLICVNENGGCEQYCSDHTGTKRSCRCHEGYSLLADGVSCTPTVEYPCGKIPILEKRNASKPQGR
Chain of Coagulation factor VII/tissue factor (P08709 213-466 limits assumed): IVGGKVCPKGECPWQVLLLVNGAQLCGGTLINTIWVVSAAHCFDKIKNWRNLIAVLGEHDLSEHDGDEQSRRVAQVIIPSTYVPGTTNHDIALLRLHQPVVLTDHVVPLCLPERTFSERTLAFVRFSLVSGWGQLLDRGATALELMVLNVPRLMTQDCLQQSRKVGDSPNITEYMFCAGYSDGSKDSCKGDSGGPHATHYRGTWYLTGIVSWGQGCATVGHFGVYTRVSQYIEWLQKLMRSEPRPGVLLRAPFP
Chain of Coagulation factor VII/tissue factor (P13726 33-295 partner limits assumed): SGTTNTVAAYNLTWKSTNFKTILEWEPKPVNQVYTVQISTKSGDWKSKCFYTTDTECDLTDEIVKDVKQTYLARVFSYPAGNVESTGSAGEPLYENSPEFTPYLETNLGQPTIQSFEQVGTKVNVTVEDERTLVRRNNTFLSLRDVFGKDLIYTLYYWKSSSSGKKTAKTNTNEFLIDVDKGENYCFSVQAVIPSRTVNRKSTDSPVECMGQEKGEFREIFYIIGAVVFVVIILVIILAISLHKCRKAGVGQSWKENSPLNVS
For series [8], the target named is T1, Kallikrein-2 (Homo sapiens, UniProt P20151).
T1 sequence (P20151 whole entry): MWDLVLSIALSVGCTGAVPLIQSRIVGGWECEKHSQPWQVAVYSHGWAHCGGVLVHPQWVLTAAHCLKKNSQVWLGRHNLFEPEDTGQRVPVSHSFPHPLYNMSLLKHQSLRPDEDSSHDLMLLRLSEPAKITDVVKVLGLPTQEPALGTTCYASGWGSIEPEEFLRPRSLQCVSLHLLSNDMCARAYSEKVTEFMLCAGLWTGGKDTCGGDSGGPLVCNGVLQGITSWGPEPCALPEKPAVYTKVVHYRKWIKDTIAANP
The experiment in a line: Binding affinity to human kallikrein 2.

Series [9] deals with Angiotensin-converting enzyme 2 (Homo sapiens, UniProt Q9BYF1). The experiment in a line: Binding affinity to angiotensin converting enzyme 2.
Chain of Angiotensin-converting enzyme 2 (Q9BYF1 whole entry): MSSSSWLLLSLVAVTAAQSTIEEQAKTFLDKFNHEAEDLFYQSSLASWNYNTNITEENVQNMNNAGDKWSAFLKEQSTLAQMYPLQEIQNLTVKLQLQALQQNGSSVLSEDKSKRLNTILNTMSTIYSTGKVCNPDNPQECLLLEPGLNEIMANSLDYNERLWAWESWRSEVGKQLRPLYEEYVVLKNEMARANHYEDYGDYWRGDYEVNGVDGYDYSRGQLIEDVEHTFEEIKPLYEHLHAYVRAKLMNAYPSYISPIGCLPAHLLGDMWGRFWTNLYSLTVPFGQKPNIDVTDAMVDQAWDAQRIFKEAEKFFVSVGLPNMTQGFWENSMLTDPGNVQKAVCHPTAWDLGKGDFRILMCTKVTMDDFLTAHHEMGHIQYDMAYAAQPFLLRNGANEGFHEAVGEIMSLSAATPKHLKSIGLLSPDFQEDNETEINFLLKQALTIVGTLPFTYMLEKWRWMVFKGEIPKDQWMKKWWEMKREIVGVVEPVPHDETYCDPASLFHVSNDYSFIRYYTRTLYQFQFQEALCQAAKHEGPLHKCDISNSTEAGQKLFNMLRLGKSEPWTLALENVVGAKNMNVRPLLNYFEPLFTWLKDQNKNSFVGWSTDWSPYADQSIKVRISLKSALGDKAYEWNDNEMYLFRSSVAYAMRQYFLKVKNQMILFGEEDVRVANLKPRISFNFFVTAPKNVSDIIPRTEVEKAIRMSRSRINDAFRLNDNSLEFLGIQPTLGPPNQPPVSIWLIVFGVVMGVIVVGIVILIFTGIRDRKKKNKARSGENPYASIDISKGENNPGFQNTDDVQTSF
Series [10] deals with T2, Prostate-specific antigen (Homo sapiens, UniProt P07288).
T2 sequence (P07288 whole entry): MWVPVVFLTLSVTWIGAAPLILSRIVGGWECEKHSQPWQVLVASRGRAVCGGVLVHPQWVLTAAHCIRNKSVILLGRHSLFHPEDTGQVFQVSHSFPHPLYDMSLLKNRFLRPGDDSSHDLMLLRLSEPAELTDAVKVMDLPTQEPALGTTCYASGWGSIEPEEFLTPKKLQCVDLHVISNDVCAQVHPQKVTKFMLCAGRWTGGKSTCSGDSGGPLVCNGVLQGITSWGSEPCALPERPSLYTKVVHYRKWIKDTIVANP
Kind of series: Binding affinity to prostate specific antigen.

Series [11] addresses T3, Plasma kallikrein (Homo sapiens, UniProt P03952). Kind of series: Inhibition of human plasma kallikrein using Z-Phe-Arg-AMC substrate after 30 mins by spectrophotometric assay.
Series [12] in a line: Binding affinity to urease.
Series [13] in a line: Binding affinity to beta-lactamase.
Series [14] has as its target T3, Plasma kallikrein. The experiment in a line: Inhibition of kallikrein-mediated intrinsic coagulation pathway in human plasma assessed as reduction in factor 12a generation at 160 nM by colorimetric assay. It is filed as cell-free. The essentials: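 Human plasma was triggered with kaolin to start the intrinsic pathway. Factor XIIa activity was then read with a colorimetric substrate.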

Series [15] is described as follows: Chemical stability assessed as compound cleavage in presence of Aeromonas proteolytica by mass spectrometric analysis. It is filed as physicochemical. A digest of the protocol: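 The kallikrein-cleaved peptide was incubated with leucyl aminopeptidase from Aeromonas proteolytica. The products were analysed by mass spectrometry to locate the cleavage site.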

Series [16] is described as follows: Chemical stability of compound assessed as drug cleavage in presence of plasma kallikrein after 24 hrs at 37 degC by mass spectrometric analysis. It is filed as physicochemical. Conditions: read-out: Activity. A digest of the protocol:
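The peptide was incubated with human plasma kallikrein. Cleavage was detected by mass spectrometry as an 18 Da mass gain, and the cleaved fraction was estimated.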

T3 sequence (P03952 20-390 limits assumed): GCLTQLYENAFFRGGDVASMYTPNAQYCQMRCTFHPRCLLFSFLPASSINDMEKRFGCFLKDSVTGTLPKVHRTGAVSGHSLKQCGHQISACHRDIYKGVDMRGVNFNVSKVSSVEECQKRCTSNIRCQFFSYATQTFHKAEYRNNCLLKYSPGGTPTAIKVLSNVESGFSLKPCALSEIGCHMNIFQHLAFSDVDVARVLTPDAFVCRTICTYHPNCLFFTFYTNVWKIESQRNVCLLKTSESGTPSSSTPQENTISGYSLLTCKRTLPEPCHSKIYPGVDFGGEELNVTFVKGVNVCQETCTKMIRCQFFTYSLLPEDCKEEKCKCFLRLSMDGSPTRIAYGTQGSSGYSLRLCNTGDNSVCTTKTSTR
T3 sequence (P03952 391-638 limits assumed): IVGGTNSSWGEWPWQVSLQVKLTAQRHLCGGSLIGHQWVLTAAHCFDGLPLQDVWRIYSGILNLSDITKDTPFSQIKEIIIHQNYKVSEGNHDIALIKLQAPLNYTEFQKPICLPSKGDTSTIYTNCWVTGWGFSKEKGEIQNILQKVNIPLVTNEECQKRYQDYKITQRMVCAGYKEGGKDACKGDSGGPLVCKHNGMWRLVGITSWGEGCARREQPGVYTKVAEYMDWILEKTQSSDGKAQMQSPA
Chain of Receptor tyrosine-protein kinase erbB-2 (P04626 whole entry): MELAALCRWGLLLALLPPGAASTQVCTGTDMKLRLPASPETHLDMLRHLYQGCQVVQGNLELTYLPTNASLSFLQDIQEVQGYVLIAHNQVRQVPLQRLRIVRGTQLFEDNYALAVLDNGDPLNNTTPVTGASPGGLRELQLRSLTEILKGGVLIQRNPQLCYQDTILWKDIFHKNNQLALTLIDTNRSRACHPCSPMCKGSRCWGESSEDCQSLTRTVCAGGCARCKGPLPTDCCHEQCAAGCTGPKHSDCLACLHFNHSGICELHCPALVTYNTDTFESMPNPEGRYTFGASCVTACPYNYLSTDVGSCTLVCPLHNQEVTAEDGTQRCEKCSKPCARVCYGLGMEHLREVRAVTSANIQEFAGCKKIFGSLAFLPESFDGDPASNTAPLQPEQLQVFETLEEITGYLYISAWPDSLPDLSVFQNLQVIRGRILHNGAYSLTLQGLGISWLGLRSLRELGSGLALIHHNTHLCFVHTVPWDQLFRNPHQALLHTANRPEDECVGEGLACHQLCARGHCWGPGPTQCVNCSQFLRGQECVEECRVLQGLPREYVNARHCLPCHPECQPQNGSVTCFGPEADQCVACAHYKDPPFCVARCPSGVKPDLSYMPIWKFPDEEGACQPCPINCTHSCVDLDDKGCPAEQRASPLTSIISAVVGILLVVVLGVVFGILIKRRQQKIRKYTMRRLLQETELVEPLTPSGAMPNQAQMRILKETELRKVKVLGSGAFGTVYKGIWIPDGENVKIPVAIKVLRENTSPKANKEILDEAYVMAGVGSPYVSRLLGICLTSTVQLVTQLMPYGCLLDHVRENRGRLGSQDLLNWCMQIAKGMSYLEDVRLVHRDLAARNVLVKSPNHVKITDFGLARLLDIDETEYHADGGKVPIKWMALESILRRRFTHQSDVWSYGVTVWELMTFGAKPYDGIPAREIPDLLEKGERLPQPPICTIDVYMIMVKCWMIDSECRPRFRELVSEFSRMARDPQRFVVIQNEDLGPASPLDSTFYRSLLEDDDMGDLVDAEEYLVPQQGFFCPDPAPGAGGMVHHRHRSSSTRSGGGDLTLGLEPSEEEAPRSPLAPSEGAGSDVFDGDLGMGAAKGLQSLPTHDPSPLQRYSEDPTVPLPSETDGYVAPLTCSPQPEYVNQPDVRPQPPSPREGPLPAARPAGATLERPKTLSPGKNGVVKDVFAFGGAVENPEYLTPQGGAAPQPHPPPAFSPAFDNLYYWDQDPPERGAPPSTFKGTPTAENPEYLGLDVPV

In series [1], `CSCC[C@H](NC(=O)[C@H](CCCNC(=N)N)NC(=O)[C@H](Cc1cnc[nH]1)NC(=O)[C@H](CC(N)=O)NC(=O)[C@H](CCC(=O)O)NC(=O)[C@H](CC(C)C)NC(=O)CNC(=O)[C@H](CCCNC(=N)N)NC(=O)[C@H](Cc1c[nH]c2ccccc12)NC(=O)[C@H](CO)NC(=O)[C@@H](N)CS)C(=O)N[C@@H](CS)C(=O)O` registered a Ki of 6.7 µM.

As to `CC(C)C[C@H](NC(=O)[C@H](CO)NC(=O)[C@H](Cc1ccc(O)cc1)NC(=O)[C@H](CS)NC(=O)[C@H](CS)NC(=O)[C@@H](N)CCCCN)C(=O)O` (H-KCCYSL-OH), the Ki in [2] turned out to be 30 µM. Turning to `CSCC[C@H](NC(=O)[C@H](CC(C)C)NC(=O)[C@H](CC(=O)O)NC(=O)[C@H](CCC(=O)O)NC(=O)[C@H](Cc1ccc(O)cc1)NC(=O)[C@H](CS)NC(=O)[C@H](C)NC(=O)[C@@H](NC(=O)[C@H](CCCNC(=N)N)NC(=O)[C@H](Cc1c[nH]c2ccccc12)NC(=O)[C@@H]1CCCN1C(=O)[C@H](C)NC(=O)[C@H](CS)NC(=O)[C@H](C)N)[C@@H](C)O)C(=O)N[C@@H](Cc1c[nH]c2ccccc12)C(=O)N[C@@H](CS)C(=O)NCC(N)=O` (H-ACAPWRTACYEDLMWCG-NH2), the inhibition entry in series [3], in series [4] and in series [5] was “inactive” each time.

The molecule `N=C(N)NCCC[C@H](NC(=O)[C@H](CS)NC(=O)[C@H](CCCNC(=N)N)NC(=O)[C@H](Cc1c[nH]c2ccccc12)NC(=O)[C@H](CO)NC(=O)[C@H](Cc1ccccc1)NC(=O)[C@H](CS)NC(=O)[C@@H](N)CS)C(=O)N[C@@H](CS)C(=O)O` (H-CCFSWRCRC-OH) registered a Ki in [6] of 1 µM.

As to `CC(C)C[C@H](NC(=O)[C@@H](NC(=O)[C@H](CCC(=O)O)NC(=O)[C@H](Cc1c[nH]c2ccccc12)NC(=O)[C@H](CCC(=O)O)NC(=O)[C@@H](N)CCC(=O)O)C(C)C)C(=O)N[C@@H](CS)C(=O)N[C@@H](Cc1c[nH]c2ccccc12)C(=O)N[C@H](C(=O)N[C@@H](Cc1c[nH]c2ccccc12)C(=O)N[C@@H](CCC(=O)O)C(=O)N[C@H](C(=O)N[C@@H](CS)C(=O)N[C@@H](CCC(=O)O)C(=O)N[C@@H](CCCN=C(N)N)C(=O)O)[C@@H](C)O)[C@@H](C)O` (H-EEWEVLCWTWETCER-OH), the IC50 in [7] was found to be 0.0015 µM. Molecule H-SRFKVWWAAF-OH yielded an IC50 in series [8] of 3.4 µM. As for `CC(C)C[C@H](NC(=O)[C@@H]1CCCN1C(=O)[C@H](CO)NC(=O)[C@H](CS)NC(=O)[C@H](Cc1cnc[nH]1)NC(=O)[C@H](CO)NC(=O)[C@H](Cc1ccc(O)cc1)NC(=O)[C@@H](CC(=O)O)NC(=O)CN)C(=O)N[C@@H](CCCNC(=N)N)C(=O)N[C@@H](Cc1ccc(O)cc1)C(=O)N[C@@H](Cc1ccc(O)cc1)C(=O)N1CCC[C@H]1C(=O)N[C@@H](Cc1c[nH]c2ccccc12)C(=O)N[C@@H](Cc1c[nH]c2ccccc12)C(=O)N[C@@H](CCCCN)C(=O)N[C@@H](CS)C(=O)N[C@H](C(=O)N[C@@H](Cc1ccc(O)cc1)C(=O)N1CCC[C@H]1C(=O)N[C@@H](CC(=O)O)C(=O)N1CCC[C@H]1C(=O)O)[C@@H](C)O`, the affinity in [9], expressed as Ki, was 0.0028 µM. For `CC(C)[C@H](NC(=O)[C@H](CCCNC(=N)N)NC(=O)[C@H](CS)NC(=O)[C@H](CCCNC(=N)N)NC(=O)CNC(=O)[C@H](CCC(=O)O)NC(=O)CNC(=O)[C@@H](NC(=O)CNC(=O)[C@H](CS)NC(=O)[C@@H](C)N)[C@H](C)O)C(=O)N[C@@H](CC(N)=O)C(=O)N[C@@H](Cc1c[nH]c2ccccc12)C(=O)N[C@H](C(=O)N1CCC[C@H]1C(=O)N[C@@H](CS)C(=O)NCC(N)=O)[C@@H](C)O`, the inhibition result in series [3], in series [4] and in series [5] was “inactive” each time. As to `CC[C@H](C)[C@H](NC(=O)[C@H](CS)NC(=O)[C@H](Cc1ccc(O)cc1)NC(=O)[C@H](C)NC(=O)[C@@H](NC(=O)[C@@H](N)CS)C(C)C)C(=O)N[C@@H](CCC(=O)O)C(=O)N[C@@H](Cc1cnc[nH]1)C(=O)N[C@@H](Cc1cnc[nH]1)C(=O)N[C@@H](CS)C(=O)N[C@@H](Cc1c[nH]c2ccccc12)C(=O)N[C@H](C(=O)N[C@@H](CS)C(=O)O)[C@@H](C)O` (H-CVAYCIEHHCWTC-OH), binding in [10] was characterised by a dissociation constant (Kd) of 2.9 µM. For `CC(C)C[C@H](NC(=O)[C@H](Cc1ccc(O)cc1)NC(=O)[C@H](CCCNC(=N)N)NC(=O)[C@H](CO)NC(=O)[C@H](Cc1ccc(O)cc1)NC(=O)[C@H](C)NC(=O)[C@@H]1CCCN1C(=O)[C@@H](N)CS)C(=O)N[C@@H](CC(=O)O)C(=O)N[C@@H](CS)C(=O)O`, the Ki in series [1] was determined as 0.4 µM. Regarding `CC(C)C[C@H](NC(=O)[C@H](C)NC(=O)[C@H](CCC(=O)O)NC(=O)[C@H](CC(=O)O)NC(=O)[C@H](C)NC(=O)[C@@H]1CCCN1C(=O)[C@H](CS)NC(=O)[C@H](CC(N)=O)NC(=O)[C@H](CCCNC(=N)N)NC(=O)[C@H](Cc1ccccc1)NC(=O)[C@H](CCCNC(=N)N)NC(=O)[C@H](CC(=O)O)NC(=O)[C@H](CO)NC(=O)[C@H](CS)NC(=O)[C@H](C)N)C(=O)N[C@@H](CS)C(=O)NCC(N)=O` (H-ACSDRFRNCPADEALCG-NH2), the inhibition entry in [3], in [4] and in [5] was “inactive” throughout. For the same molecule, the IC50 in series [11] is over 10 µM. For `CC(C)C[C@H](NC(=O)[C@@H]1CCCN1C(=O)[C@H](CS)NC(=O)[C@H](CC(N)=O)NC(=O)[C@H](CCCNC(=N)N)NC(=O)[C@H](Cc1ccccc1)NC(=O)[C@H](CCCNC(=N)N)NC(=O)[C@H](CC(=O)O)NC(=O)[C@H](CO)NC(=O)[C@H](CS)NC(=O)[C@H](C)N)C(=O)N[C@@H](Cc1c[nH]c2ccccc12)C(=O)N[C@@H](CO)C(=O)NCC(=O)N[C@H](C(=O)N[C@@H](CS)C(=O)NCC(N)=O)[C@@H](C)O` (H-ACSDRFRNCPLWSGTCG-NH2), the inhibition entry in [3], in series [4] and in series [5] was “inactive” throughout. The molecule further registered an IC50 in series [11] of over 10 µM. As to H-YDFYWW-OH, the IC50 in [12] was 30 µM. `CC(C)[C@H](NC(=O)[C@@H](N)CS)C(=O)N[C@@H](Cc1cnc[nH]1)C(=O)N[C@@H](CO)C(=O)N1CCC[C@H]1C(=O)N[C@@H](CC(N)=O)C(=O)N[C@@H](CCCNC(=N)N)C(=O)N[C@@H](CCC(=O)O)C(=O)N[C@@H](CS)C(=O)O` (H-CVHSPNREC-OH): the 50% inhibitory concentration (IC50) in series [13] came to 9 µM.

Consider `CC[C@H](C)[C@H](NC(=O)[C@H](CCC(=O)O)NC(=O)[C@@H](NC(=O)[C@@H]1CCCN1C(=O)[C@H](CS)NC(=O)[C@H](Cc1ccc(O)cc1)NC(=O)[C@H](CCCNC(=N)N)NC(=O)[C@H](CCCNC(=N)N)NC(=O)[C@H](CCC(=O)O)NC(=O)[C@@H](NC(=O)[C@H](CO)NC(=O)[C@H](CS)NC(=O)[C@H](C)N)[C@@H](C)O)[C@@H](C)CC)C(=O)N[C@@H](Cc1ccccc1)C(=O)N1CCC[C@H]1C(=O)N[C@@H](CS)C(=O)NCC(N)=O` (H-ACSTERRYCPIEIFPCG-NH2), for which the inhibition result in series [3], in [4] and in [5] was “inactive” throughout. In series [11], this molecule gave an IC50 of 7.18 µM. Take `CC(C)C[C@@H]1NC(=O)[C@H](C)NC(=O)[C@H](CCC(=O)O)NC(=O)[C@H](CC(=O)O)NC(=O)[C@H](C)NC(=O)[C@@H]2CCCN2C(=O)[C@@H]2CSCc3cc(cc(c3)CSC[C@@H](C(=O)NCC(N)=O)NC1=O)CSC[C@H](NC(=O)[C@H](C)N)C(=O)N[C@@H](CO)C(=O)N[C@@H](CC(=O)O)C(=O)N[C@@H](CCCNC(=N)N)C(=O)N[C@@H](Cc1ccccc1)C(=O)N[C@@H](CCCNC(=N)N)C(=O)N[C@@H](CC(N)=O)C(=O)N2` (H-ACSDRFRNCPADEALCG-NH2; linker 2-9-16 via TBMB): in [14], the inhibition result was “Active”. Also, the Stability result in series [15] was “Unstable”. In addition, the metabolised at 24 h in [16] was determined as 90%.

In general, Ki refers to a measure of affinity in units of concentration, obtained from inhibition or displacement. A lower Ki goes with higher affinity. Broadly, the IC50 is the midpoint of a concentration-inhibition curve. For orientation: Kd means a measure of binding affinity in units of concentration. Lower therefore signals a tighter complex.
